What was measured:
[1] = target: T1, DNA polymerase catalytic subunit (Human cytomegalovirus (strain AD169) (HHV-5) (Human herpesvirus 5), UniProt P08546); test: Inhibition of human cytomegalovirus DNA polymerase (95 uL) activity in a solution containing […] HEPES (pH 7.5), incubation for 12 minutes at 26 degrees C; set-up: species or system Human betaherpesvirus 5
T1 sequence (P08546 whole entry): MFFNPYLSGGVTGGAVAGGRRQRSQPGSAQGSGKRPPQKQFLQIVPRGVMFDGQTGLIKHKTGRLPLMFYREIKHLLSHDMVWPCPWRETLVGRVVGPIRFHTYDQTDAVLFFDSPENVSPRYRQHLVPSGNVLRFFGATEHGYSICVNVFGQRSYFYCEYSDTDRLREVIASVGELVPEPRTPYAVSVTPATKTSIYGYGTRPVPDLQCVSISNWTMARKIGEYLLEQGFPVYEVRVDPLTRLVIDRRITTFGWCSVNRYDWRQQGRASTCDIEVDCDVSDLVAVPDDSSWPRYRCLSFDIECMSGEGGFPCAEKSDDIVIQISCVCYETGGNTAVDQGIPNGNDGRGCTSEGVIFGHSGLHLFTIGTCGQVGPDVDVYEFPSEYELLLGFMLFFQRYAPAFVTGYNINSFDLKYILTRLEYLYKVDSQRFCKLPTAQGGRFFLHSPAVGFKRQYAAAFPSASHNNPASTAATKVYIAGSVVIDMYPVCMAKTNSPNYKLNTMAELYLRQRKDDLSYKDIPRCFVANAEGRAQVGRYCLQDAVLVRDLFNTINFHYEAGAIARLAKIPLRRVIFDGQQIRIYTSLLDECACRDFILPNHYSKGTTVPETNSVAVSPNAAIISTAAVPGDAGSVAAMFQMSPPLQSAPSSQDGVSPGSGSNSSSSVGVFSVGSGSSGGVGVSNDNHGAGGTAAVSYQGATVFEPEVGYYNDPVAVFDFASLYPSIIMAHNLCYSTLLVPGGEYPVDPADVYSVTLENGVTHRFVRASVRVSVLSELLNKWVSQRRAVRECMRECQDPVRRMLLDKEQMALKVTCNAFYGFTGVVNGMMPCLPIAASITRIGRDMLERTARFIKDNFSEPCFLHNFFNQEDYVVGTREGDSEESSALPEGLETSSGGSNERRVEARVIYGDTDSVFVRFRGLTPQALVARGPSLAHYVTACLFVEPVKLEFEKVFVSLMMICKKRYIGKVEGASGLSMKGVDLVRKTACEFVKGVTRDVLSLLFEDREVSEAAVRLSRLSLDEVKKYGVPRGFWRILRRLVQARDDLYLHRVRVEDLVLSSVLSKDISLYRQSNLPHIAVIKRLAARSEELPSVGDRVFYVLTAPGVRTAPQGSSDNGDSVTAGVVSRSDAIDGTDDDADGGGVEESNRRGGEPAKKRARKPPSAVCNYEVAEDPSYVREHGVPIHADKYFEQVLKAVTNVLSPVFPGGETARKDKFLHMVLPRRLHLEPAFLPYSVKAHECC

[2] = target: T2, DNA polymerase catalytic subunit (Herpes simplex virus (type 1 / strain 17), UniProt P04293); test: Inhibition of herpes simplex virus type 1 DNA polymerase (95 uL) activity in a solution containing […] HEPES (pH 7.5), incubation for 12 minutes at 26 degrees C; set-up: species or system Human alphaherpesvirus 1
T2 sequence (P04293 whole entry): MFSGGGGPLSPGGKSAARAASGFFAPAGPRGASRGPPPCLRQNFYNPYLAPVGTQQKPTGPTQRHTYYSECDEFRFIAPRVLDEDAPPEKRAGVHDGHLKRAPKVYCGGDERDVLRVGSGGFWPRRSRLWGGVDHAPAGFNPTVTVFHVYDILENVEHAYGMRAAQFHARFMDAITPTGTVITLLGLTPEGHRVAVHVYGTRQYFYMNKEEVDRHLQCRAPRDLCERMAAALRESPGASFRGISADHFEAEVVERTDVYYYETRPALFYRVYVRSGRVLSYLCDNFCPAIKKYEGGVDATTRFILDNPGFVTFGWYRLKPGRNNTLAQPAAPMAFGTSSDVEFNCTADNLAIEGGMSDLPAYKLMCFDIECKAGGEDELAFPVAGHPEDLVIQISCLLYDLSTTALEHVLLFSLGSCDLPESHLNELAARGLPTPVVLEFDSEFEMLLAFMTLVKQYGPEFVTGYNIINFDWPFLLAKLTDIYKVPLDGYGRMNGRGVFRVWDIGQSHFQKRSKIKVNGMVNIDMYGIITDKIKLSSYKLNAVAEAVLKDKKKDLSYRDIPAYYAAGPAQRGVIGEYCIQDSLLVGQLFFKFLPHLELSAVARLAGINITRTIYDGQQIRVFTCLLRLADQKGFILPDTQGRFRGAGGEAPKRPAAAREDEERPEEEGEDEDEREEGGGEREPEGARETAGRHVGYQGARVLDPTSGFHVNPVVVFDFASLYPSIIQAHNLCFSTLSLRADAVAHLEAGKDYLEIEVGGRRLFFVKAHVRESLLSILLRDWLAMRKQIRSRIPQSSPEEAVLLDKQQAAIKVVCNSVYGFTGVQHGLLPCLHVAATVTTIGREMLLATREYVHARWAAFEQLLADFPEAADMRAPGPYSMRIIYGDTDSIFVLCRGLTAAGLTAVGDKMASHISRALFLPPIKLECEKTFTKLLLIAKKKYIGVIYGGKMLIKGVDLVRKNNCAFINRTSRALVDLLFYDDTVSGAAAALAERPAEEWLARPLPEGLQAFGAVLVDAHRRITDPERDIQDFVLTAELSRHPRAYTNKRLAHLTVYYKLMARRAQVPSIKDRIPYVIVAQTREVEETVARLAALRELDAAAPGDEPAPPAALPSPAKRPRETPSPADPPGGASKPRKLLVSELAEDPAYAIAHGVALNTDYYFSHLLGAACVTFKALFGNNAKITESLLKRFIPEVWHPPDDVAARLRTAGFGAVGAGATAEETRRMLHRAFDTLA

Vero [3] = test: Antiviral activity against herpes simplex virus type 2 (V826A) plaque forming unit grown on Human foreskin fibroblast cells upon incubation for 1 hour at 37 degrees C with compound dissolved in DMSO; type: functional, cell-based; details: Chlorocebus sabaeus
Outline: (§1)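 Plaque reduction: about 50 PFU added per well of a 24-well dish of the appropriate cells, 1 h at 37 °C, then the inoculum was replaced by drug-containing DMEM with 10% FBS and 0.8% carboxymethyl cellulose. DMSO stocks were 200-fold. Plates were held at 37 °C until plaques formed. Plaques were counted microscopically or after crystal violet stain. Percent inhibition was taken against the uninhibited control, with IC50 by linear regression.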

Vero [4] = test: Antiviral activity against herpes simplex virus type 1 Patton (WT) plaque forming unit grown on Human foreskin fibroblast cells upon incubation for 1 hour at 37 degrees C with compound dissolved in DMSO; type: functional, cell-based; details: Chlorocebus sabaeus; outline: as §1
Vero [5] = test: Antiviral activity against herpes simplex virus type 1 KOS (WT) plaque forming unit grown on African green monkey kidney Vero cells upon incubation for 1 hour at 37 degrees C with compound dissolved in DMSO; details: Chlorocebus sabaeus
Vero [6] = test: Antiviral activity against herpes simplex virus type 1 Patton(BWr) plaque forming unit grown on Human foreskin fibroblast cells upon incubation for 1 hour at 37 degrees C with compound dissolved in DMSO; type: functional, cell-based; details: Chlorocebus sabaeus; outline: as §1

Row | SMILES | IC50 [1] | IC50 [2] | IC50 (Vero [3]) | IC50 (Vero [4]) | IC50 (Vero [5]) | IC50 (Vero [6])
1 | Cn1cc(C(=O)NCc2ccc(Cl)cc2)c(=O)c2cc(CN3CCOCC3)ccc21 | 700 nM | 600 nM |  |  |  | 
2 | O=C(NCc1ccc(Cl)cc1)c1cnc2ccc(CCCO)cc2c1O | 400 nM | 300 nM |  |  |  | 
3 | Cn1cc(C(=O)NCc2ccc(Cl)cc2)c(=O)c2cc(CN3CCOCC3)sc21 |  |  | > 50000 nM | 5400 nM | 5600 nM | 2500 nM

Reference: ChEMBL document CHEMBL1141075, “4-Oxo-4,7-dihydrothieno[2,3-b]pyridines as non-nucleoside inhibitors of human cytomegalovirus and related herpesvirus polymerases” (J Med Chem, 2005)
